{"source": "ChEMBL document CHEMBL3046087", "about": "“Aminomethylphosphonic acid accumulation in plant species treated with glyphosate” (J Agric Food Chem, 2008)", "key": {"Lolium multiflorum [1]": {"test_system": "Lolium multiflorum", "assay": "Induction of shikimate accumulation in Lolium multiflorum (Italian ryegrass) at growth inhibition I50 level rate measured 7 days post treatment (reference value: 904 ug/g tissue)", "format": "functional", "in_short": "(§1)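 Plants were sprayed in the greenhouse at each species' I50 rate, with Tween 20 controls. Shoots were harvested at 7 DAT and rinsed free of surface glyphosate. Shikimic acid was measured by HPLC on a C18 column after 0.45 µm filtration, with 100 µL injected, isocratic 98% H2O (pH 3.0)/2% MeOH, at 1 mL flow.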"}, "Zea mays [2]": {"test_system": "Zea mays", "assay": "Induction of shikimate accumulation in non glyphosate-resistant Zea mays (maize) at growth inhibition I50 level rate measured 7 days post treatment (reference value: 161 ug/g tissue)", "format": "functional"}, "Zea mays [3]": {"test_system": "Zea mays", "assay": "Induction of shikimate accumulation in glyphosate-resistant Zea mays (maize) at growth inhibition I50 level rate measured 7 days post treatment (reference value: 241 ug/g tissue)", "format": "functional", "in_short": "as §1"}, "Abutilon theophrasti [4]": {"test_system": "Abutilon theophrasti", "assay": "Induction of shikimate accumulation in Abutilon theophrasti (velvetleaf) at growth inhibition I50 level rate measured 7 days post treatment (reference value: 2 ug/g tissue)", "format": "functional", "in_short": "as §1"}, "Erigeron canadensis [5]": {"test_system": "Erigeron canadensis", "assay": "Induction of shikimate accumulation in Conyza canadensis (horseweed) at growth inhibition I50 level rate measured 7 days post treatment (reference value: 251 ug/g tissue)", "format": "functional", "in_short": "as §1"}, "[6]": {"test_system": "Pueraria montana var. lobata", "assay": "Induction of shikimate accumulation in Pueraria montana var. lobata ( kudzu) at growth inhibition I50 level rate measured 7 days post treatment (reference value: 188 ug/g tissue)", "format": "functional", "in_short": "as §1"}, "Desmanthus illinoensis [7]": {"test_system": "Desmanthus illinoensis", "assay": "Induction of shikimate accumulation in Desmanthus illinoensis (Illinois bundleflower) at growth inhibition I50 level rate measured 7 days post treatment (reference value: 21 ug/g tissue)", "format": "functional"}, "Senna occidentalis [8]": {"test_system": "Senna occidentalis", "assay": "Induction of shikimate accumulation in Senna occidentalis (coffee senna) at growth inhibition I50 level rate measured 7 days post treatment (reference value: 277 ug/g tissue)", "format": "functional", "in_short": "as §1"}, "Sesbania herbacea [9]": {"test_system": "Sesbania herbacea", "assay": "Induction of shikimate accumulation in Sesbania herbacea at growth inhibition I50 level rate measured 7 days post treatment (reference value: 266 ug/g tissue)", "format": "functional", "in_short": "as §1"}, "Senna obtusifolia [10]": {"test_system": "Senna obtusifolia", "assay": "Induction of shikimate accumulation in Senna obtusifolia (sicklepod) at growth inhibition I50 level rate measured 7 days post treatment (reference value: 348 ug/g tissue)", "format": "functional", "in_short": "as §1"}, "Glycine max [11]": {"test_system": "Glycine max", "assay": "Induction of shikimate accumulation in glyphosate-resistant Glycine max (soybean) at growth inhibition I50 level rate measured 7 days post treatment (reference value: 65 ug/g tissue)", "format": "functional", "in_short": "as §1"}, "Glycine max [12]": {"test_system": "Glycine max", "assay": "Induction of shikimate accumulation in non glyphosate-resistant Glycine max (soybean) at growth inhibition I50 level rate measured 7 days post treatment (reference value: 27 ug/g tissue)", "format": "functional", "in_short": "as §1"}, "Vigna unguiculata [13]": {"test_system": "Vigna unguiculata", "assay": "Induction of shikimate accumulation in Vigna unguiculata (cowpea) at growth inhibition I50 level rate measured 7 days post treatment (reference value: 64 ug/g tissue)", "format": "functional", "in_short": "as §1"}, "Erigeron canadensis [14]": {"test_system": "Erigeron canadensis", "assay": "Ratio of compound to AMPA level in Conyza canadensis (horseweed) at growth inhibition I50 level rate measured 7 days post treatment", "format": "organism-based", "conditions": "in vivo, 168 h", "in_short": "(§2)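 Greenhouse plants (28/22 °C, 13 h photoperiod) were sprayed at each species' I50 rate with Tween 20 controls. Shoots were clipped 7 DAT and washed free of surface herbicide. Pooled ground tissue (1 g) was extracted twice with water under sonication. Extracts were derivatized with heptafluorobutanol/trifluoroacetic anhydride (90 °C, 1 h). Glyphosate and AMPA were quantified by GC-MS against derivatized standard curves, in duplicate.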"}, "[15]": {"test_system": "Pueraria montana var. lobata", "assay": "Ratio of compound to AMPA level in Pueraria montana var. lobata ( kudzu) at growth inhibition I50 level rate measured 7 days post treatment", "format": "organism-based", "conditions": "in vivo, 168 h", "in_short": "as §2"}, "Senna occidentalis [16]": {"test_system": "Senna occidentalis", "assay": "Ratio of compound to AMPA level in Senna occidentalis (coffee senna) at growth inhibition I50 level rate measured 7 days post treatment", "format": "organism-based", "conditions": "in vivo, 168 h", "in_short": "as §2"}, "Desmanthus illinoensis [17]": {"test_system": "Desmanthus illinoensis", "assay": "Ratio of compound to AMPA level in Desmanthus illinoensis (Illinois bundleflower) at growth inhibition I50 level rate measured 7 days post treatment", "format": "organism-based", "conditions": "in vivo, 168 h", "in_short": "as §2"}, "Senna obtusifolia [18]": {"test_system": "Senna obtusifolia", "assay": "Ratio of compound to AMPA level in Senna obtusifolia (sicklepod) at growth inhibition I50 level rate measured 7 days post treatment", "format": "organism-based", "conditions": "in vivo, 168 h", "in_short": "as §2"}, "Glycine max [19]": {"test_system": "Glycine max", "assay": "Ratio of compound to AMPA level in non glyphosate-resistant Glycine max (soybean) at growth inhibition I50 level rate measured 7 days post treatment", "format": "organism-based", "conditions": "in vivo, 168 h", "in_short": "as §2"}, "Vigna unguiculata [20]": {"test_system": "Vigna unguiculata", "assay": "Ratio of compound to AMPA level in Vigna unguiculata (cowpea) at growth inhibition I50 level rate measured 7 days post treatment", "format": "organism-based", "conditions": "in vivo, 168 h", "in_short": "as §2"}, "Glycine max [21]": {"test_system": "Glycine max", "assay": "Ratio of compound to AMPA level in glyphosate-resistant Glycine max (soybean) at growth inhibition I50 level rate measured 7 days post treatment", "format": "organism-based", "conditions": "in vivo, 168 h", "in_short": "as §2"}, "Zea mays [22]": {"test_system": "Zea mays", "assay": "Drug level in non glyphosate-resistant Zea mays (maize) assessed as AMPA level at growth inhibition I50 level rate measured 7 days post treatment", "format": "organism-based", "conditions": "in vivo, 168 h, BLD = below limit of detection", "in_short": "(§3)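 Greenhouse plants (28/22 °C, 13 h photoperiod) were sprayed with glyphosate at each species' I50 rate, with Tween 20-treated controls. Shoots were cut at 7 DAT and rinsed to remove surface herbicide. Pooled ground tissue (1 g) was water-extracted twice with sonication, acidified, and washed with methylene chloride. Extracts were derivatized with heptafluorobutanol/TFAA (90 °C, 1 h) and measured by GC-MS against derivatized standards, in duplicate.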"}, "Lolium multiflorum [23]": {"test_system": "Lolium multiflorum", "assay": "Drug level in Lolium multiflorum (Italian ryegrass) assessed as AMPA level at growth inhibition I50 level rate measured 7 days post treatment", "format": "organism-based", "conditions": "in vivo, 168 h, BLD = below limit of detection", "in_short": "as §3"}, "Erigeron canadensis [24]": {"test_system": "Erigeron canadensis", "assay": "Drug level in Conyza canadensis (horseweed) assessed as AMPA level at growth inhibition I50 level rate measured 7 days post treatment", "format": "organism-based", "conditions": "in vivo, 168 h", "in_short": "as §3"}, "Zea mays [25]": {"test_system": "Zea mays", "assay": "Drug level in glyphosate-resistant Zea mays (maize) assessed as AMPA level at growth inhibition I50 level rate measured 7 days post treatment", "format": "organism-based", "conditions": "in vivo, 168 h, BLD = below limit of detection", "in_short": "as §3"}, "Abutilon theophrasti [26]": {"test_system": "Abutilon theophrasti", "assay": "Drug level in Abutilon theophrasti (velvetleaf) assessed as AMPA level at growth inhibition I50 level rate measured 7 days post treatment", "format": "organism-based", "conditions": "in vivo, 168 h, BLD = below limit of detection", "in_short": "as §3"}, "[27]": {"test_system": "Pueraria montana var. lobata", "assay": "Drug level in Pueraria montana var. lobata ( kudzu) assessed as AMPA level at growth inhibition I50 level rate measured 7 days post treatment", "format": "organism-based", "conditions": "in vivo, 168 h", "in_short": "as §3"}, "Desmanthus illinoensis [28]": {"test_system": "Desmanthus illinoensis", "assay": "Drug level in Desmanthus illinoensis (Illinois bundleflower) assessed as AMPA level at growth inhibition I50 level rate measured 7 days post treatment", "format": "organism-based", "conditions": "in vivo, 168 h", "in_short": "as §3"}, "Sesbania herbacea [29]": {"test_system": "Sesbania herbacea", "assay": "Drug level in Sesbania herbacea assessed as AMPA level at growth inhibition I50 level rate measured 7 days post treatment", "format": "organism-based", "conditions": "in vivo, 168 h, BLD = below limit of detection", "in_short": "as §3"}, "Senna obtusifolia [30]": {"test_system": "Senna obtusifolia", "assay": "Drug level in Senna obtusifolia (sicklepod) assessed as AMPA level at growth inhibition I50 level rate measured 7 days post treatment", "format": "organism-based", "conditions": "in vivo, 168 h", "in_short": "as §3"}}}
{"smiles": "O=C(O)CNCP(=O)(O)O", "note": "[GLYPHOSATE]", "values": [{"measurement": "Activity", "setting": "Lolium multiflorum [1]", "result": 6701, "unit": "µg/g"}, {"measurement": "Activity", "setting": "Zea mays [2]", "result": 149, "unit": "µg/g"}, {"measurement": "Activity", "setting": "Zea mays [3]", "result": 245, "unit": "µg/g"}, {"measurement": "Activity", "setting": "Abutilon theophrasti [4]", "result": 159, "unit": "µg/g"}, {"measurement": "Activity", "setting": "Erigeron canadensis [5]", "result": 9101, "unit": "µg/g"}, {"measurement": "Activity", "setting": "[6]", "result": 8915, "unit": "µg/g"}, {"measurement": "Activity", "setting": "Desmanthus illinoensis [7]", "result": 668, "unit": "µg/g"}, {"measurement": "Activity", "setting": "Senna occidentalis [8]", "result": 686, "unit": "µg/g"}, {"measurement": "Activity", "setting": "Sesbania herbacea [9]", "result": 6828, "unit": "µg/g"}, {"measurement": "Activity", "setting": "Senna obtusifolia [10]", "result": 1092, "unit": "µg/g"}, {"measurement": "Activity", "setting": "Glycine max [11]", "result": 53, "unit": "µg/g"}, {"measurement": "Activity", "setting": "Glycine max [12]", "result": 15251, "unit": "µg/g"}, {"measurement": "Activity", "setting": "Vigna unguiculata [13]", "result": 16530, "unit": "µg/g"}, {"measurement": "Ratio", "setting": "Erigeron canadensis [14]", "result": 84}, {"measurement": "Ratio", "setting": "[15]", "result": 19}, {"measurement": "Ratio", "setting": "Senna occidentalis [16]", "result": 21}, {"measurement": "Ratio", "setting": "Desmanthus illinoensis [17]", "result": 2}, {"measurement": "Ratio", "setting": "Senna obtusifolia [18]", "result": 4}, {"measurement": "Ratio", "setting": "Glycine max [19]", "result": 38}, {"measurement": "Ratio", "setting": "Vigna unguiculata [20]", "result": 6}, {"measurement": "Ratio", "setting": "Glycine max [21]", "result": 49}, {"measurement": "Drug uptake", "setting": "Zea mays [22]", "result": "BLD"}, {"measurement": "Drug uptake", "setting": "Lolium multiflorum [23]", "result": "BLD"}, {"measurement": "Drug uptake", "setting": "Erigeron canadensis [24]", "result": 314, "unit": "ng/g"}, {"measurement": "Drug uptake", "setting": "Zea mays [25]", "result": "BLD"}, {"measurement": "Drug uptake", "setting": "Abutilon theophrasti [26]", "result": "BLD"}, {"measurement": "Drug uptake", "setting": "[27]", "result": 297, "unit": "ng/g"}, {"measurement": "Drug uptake", "setting": "Desmanthus illinoensis [28]", "result": 1513, "unit": "ng/g"}, {"measurement": "Drug uptake", "setting": "Sesbania herbacea [29]", "result": "BLD"}, {"measurement": "Drug uptake", "setting": "Senna obtusifolia [30]", "result": 1834, "unit": "ng/g"}]}
